The source made the active and inactive calls. The rule behind the calls is not given here.
Tests used:
[1] = molecular target: T1, GABA-A receptor; alpha-2/beta-3/gamma-2 (Homo sapiens, UniProt P18507+P28472+P47869); assay: Activation of human GABAA alpha-2-beta-3-gamma-2L receptor expressed in Xenopus oocytes assessed as modulation of GABA-induced current by two-electrode voltage-clamp method
T1 sequence (P18507 whole entry): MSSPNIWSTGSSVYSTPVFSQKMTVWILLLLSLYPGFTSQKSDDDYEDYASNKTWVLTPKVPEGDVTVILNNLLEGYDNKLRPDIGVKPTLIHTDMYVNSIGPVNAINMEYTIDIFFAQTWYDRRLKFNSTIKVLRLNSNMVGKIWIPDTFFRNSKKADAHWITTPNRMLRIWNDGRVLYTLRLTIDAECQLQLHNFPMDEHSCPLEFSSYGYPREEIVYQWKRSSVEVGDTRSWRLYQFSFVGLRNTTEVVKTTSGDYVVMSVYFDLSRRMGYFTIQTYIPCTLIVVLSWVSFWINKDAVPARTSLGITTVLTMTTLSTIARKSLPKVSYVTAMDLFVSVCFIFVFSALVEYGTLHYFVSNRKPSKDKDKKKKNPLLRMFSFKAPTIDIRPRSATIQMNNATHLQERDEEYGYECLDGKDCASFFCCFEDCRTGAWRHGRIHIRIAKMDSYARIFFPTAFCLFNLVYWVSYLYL
T1 sequence (P28472 whole entry): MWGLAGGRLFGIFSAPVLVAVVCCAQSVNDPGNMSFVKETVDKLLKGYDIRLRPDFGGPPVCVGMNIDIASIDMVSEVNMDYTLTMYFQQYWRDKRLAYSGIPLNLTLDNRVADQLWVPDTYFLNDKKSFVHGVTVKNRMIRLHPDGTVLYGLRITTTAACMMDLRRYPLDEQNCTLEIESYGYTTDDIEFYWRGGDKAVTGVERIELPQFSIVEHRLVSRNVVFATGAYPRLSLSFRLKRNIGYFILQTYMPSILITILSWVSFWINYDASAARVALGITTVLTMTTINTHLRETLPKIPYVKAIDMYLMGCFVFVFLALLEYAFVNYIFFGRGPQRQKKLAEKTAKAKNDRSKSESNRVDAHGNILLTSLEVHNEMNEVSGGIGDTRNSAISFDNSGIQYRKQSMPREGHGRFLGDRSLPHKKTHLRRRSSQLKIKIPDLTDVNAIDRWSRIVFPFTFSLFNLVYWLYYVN
T1 sequence (P47869 whole entry): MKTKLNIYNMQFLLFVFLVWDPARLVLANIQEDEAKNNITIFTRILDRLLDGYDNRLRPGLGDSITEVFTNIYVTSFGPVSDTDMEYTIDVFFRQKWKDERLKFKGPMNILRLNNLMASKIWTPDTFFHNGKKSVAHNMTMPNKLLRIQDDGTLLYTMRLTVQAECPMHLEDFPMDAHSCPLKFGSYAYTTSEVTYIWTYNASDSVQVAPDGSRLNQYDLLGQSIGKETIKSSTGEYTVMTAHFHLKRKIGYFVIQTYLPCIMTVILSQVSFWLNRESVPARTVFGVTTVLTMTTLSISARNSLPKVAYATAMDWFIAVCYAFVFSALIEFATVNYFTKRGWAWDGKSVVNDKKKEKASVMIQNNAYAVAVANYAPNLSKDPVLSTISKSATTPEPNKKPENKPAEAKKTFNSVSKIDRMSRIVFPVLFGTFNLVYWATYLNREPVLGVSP

[2] = molecular target: T2, Neuronal acetylcholine receptor; alpha4/beta2 (Homo sapiens) (UniProt P17787+P43681); assay: Activation of human nAChR alpha-4-beta-2 expressed in Xenopus oocytes assessed as modulation of nicotine-induced current by measuring ratio of I/Imax current by two-electrode voltage-clamp method; type: cell-based; details: Oocyte
Procedure, shortened: (§1)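 Oocytes injected with 0.005–50 ng mRNA per subunit (α4β2 and α3β4 at 1:1; α1β1γδ at 1:1:1:1; α7 and 5-HT3A single). Two-electrode voltage clamp at −70 mV, 3–14 days post-injection. Ca²⁺-free Ringer's with BaCl₂ replacing Ca²⁺ (pH 7.4) to limit Ca²⁺-activated Cl⁻ currents. Rapid linear-array application. Current expressed as I/I_max; concentration–effect data fit to a four-parameter logistic. For α7, agonist was fixed at EC₅.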

[3] = molecular target: T3, Neuronal acetylcholine receptor subunit alpha-7 (Homo sapiens, UniProt P36544); assay: Activation of human alpha-7 nAChR expressed in Xenopus oocytes assessed as modulation of nicotine-induced current by two-electrode voltage-clamp method; type: cell-based, Oocyte
Procedure, shortened: as §1

[4] = molecular target: GABA-A receptor; alpha-2/beta-3/gamma-2 (Homo sapiens) (UniProt P18507+P28472+P47869); assay: Activation of human GABAA alpha-2-beta-3-gamma-2L receptor expressed in Xenopus oocytes assessed as modulation of GABA-induced current by measuring ratio of I/Imax current by two-electrode voltage-clamp method; details: Oocyte
[5] = molecular target: T4, 5-hydroxytryptamine receptor 3A (Homo sapiens) (UniProt P46098); assay: Activity at human 5HT3A receptor expressed in Xenopus oocytes assessed as stimulation of […] current at 10 uM by two-electrode voltage-clamp method; type: cell-based; details: Oocyte
T4 sequence (whole entry): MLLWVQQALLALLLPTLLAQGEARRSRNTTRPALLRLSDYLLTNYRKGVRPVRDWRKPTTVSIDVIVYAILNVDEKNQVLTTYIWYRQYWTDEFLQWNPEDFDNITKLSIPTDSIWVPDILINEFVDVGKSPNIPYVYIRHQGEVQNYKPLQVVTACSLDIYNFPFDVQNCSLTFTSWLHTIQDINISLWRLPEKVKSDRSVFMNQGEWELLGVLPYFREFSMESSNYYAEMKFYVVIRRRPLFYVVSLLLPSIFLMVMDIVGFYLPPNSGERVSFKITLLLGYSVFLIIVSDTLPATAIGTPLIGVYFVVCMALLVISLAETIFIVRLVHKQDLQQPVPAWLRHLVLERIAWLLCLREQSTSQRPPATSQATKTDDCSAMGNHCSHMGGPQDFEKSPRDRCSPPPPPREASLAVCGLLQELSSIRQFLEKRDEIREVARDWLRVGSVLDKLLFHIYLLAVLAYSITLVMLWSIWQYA
Procedure, shortened: as §1

[6] = molecular target: T2, Neuronal acetylcholine receptor; alpha4/beta2 (Homo sapiens); assay: Activity at human nAChR alpha4beta2 expressing Xenopus oocytes assessed as stimulation of nicotine-induced current at 10 uM by two-electrode voltage-clamp method; type: cell-based; details: Oocyte
Procedure, shortened: as §1

[7] = molecular target: T3, Neuronal acetylcholine receptor subunit alpha-7; assay: Activation of human alpha-7 nAChR expressed in Xenopus oocytes assessed as modulation of nicotine-induced current by measuring ratio of I/Imax current by two-electrode voltage-clamp method; type: cell-based; details: Oocyte
Procedure, shortened: as §1

T3 sequence (P36544 whole entry): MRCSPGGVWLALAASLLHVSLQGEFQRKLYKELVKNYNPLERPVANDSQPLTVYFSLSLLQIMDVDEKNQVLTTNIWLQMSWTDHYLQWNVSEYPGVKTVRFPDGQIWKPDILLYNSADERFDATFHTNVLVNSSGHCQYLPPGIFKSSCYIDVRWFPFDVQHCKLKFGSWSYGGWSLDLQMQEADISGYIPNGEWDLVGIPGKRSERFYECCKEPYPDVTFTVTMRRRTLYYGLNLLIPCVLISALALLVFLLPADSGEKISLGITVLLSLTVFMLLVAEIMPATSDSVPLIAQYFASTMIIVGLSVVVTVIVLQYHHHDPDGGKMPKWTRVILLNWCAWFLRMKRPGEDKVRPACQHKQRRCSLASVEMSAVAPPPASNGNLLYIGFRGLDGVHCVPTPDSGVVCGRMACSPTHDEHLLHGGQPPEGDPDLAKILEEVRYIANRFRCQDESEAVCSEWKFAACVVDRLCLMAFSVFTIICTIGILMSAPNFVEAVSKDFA

EC50 [1]: 0.2 µM
Activity [2]: inactive
EC50 [3]: 1.8 µM
Ratio [4]: 0.93
Activity [5]: inactive
Activity [6]: inactive
Ratio [7]: 0.86
Structure (SMILES): CCOC(=O)/C(=C\Nc1ccc(OCC)cc1)C(=O)c1ccccc1Cl

From ChEMBL document CHEMBL1142221, “Nootropic alpha7 nicotinic receptor allosteric modulator derived from GABAA receptor modulators” (Proc Natl Acad Sci U S A, 2007)
